For data set [1], the system named is Candida albicans. As to the kind of experiment: Antimicrobial activity against Candida albicans MTCC 227 at 500 ug/ml after 24 hrs by cup plate method. The data set is classed as functional. The settings on record: MTCC 227, 24 h, read-out: DIZ.
Data set [2] concerns Aspergillus niger. As to the kind of experiment: Antimicrobial activity against Aspergillus niger MTCC 292 at 500 ug/ml after 24 hrs by cup plate method. It counts as functional. The settings on record: MTCC 292, 24 h, read-out: DIZ.
Data set [3] has as its system Bacillus subtilis. As to the kind of experiment: Antimicrobial activity against Bacillus subtilis MTCC 441 at 200 ug/ml after 24 hrs by cup plate method. The data set is classed as functional. The settings on record: MTCC 441, 24 h, read-out: DIZ.
The test system of data set [4] is Pseudomonas aeruginosa. Put plainly: Antimicrobial activity against Pseudomonas aeruginosa MTCC 1688 at 200 ug/ml after 24 hrs by cup plate method. The settings on record: MTCC 1688, 24 h, read-out: DIZ. The data set is classed as functional.
Data set [5] concerns Staphylococcus aureus. As to the kind of experiment: Antimicrobial activity against Staphylococcus aureus MTCC 96 at 200 ug/ml after 24 hrs by cup plate method. It counts as functional. The settings on record: MTCC 96, 24 h, read-out: DIZ.
Data set [6] relates to Escherichia coli. Put plainly: Antimicrobial activity against Escherichia coli ESS 2231 at 200 ug/ml after 24 hrs by cup plate method. The data set is classed as functional. Conditions: ESS 2231, 24 h, read-out: DIZ.
In data set [7] the test system is Escherichia coli. Put plainly: Antimicrobial activity against Escherichia coli ESS 2231 at 0.02 ml of 1 mg/ml after 24 hrs by cup plate method. The data set is classed as functional. Conditions: ESS 2231, 24 h, read-out: DIZ. The procedure, abridged: (§1)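 Cup-plate diffusion on Mueller-Hinton/nutrient agar swab-streaked with suspension, 6 mm cups bored. Each compound at 1 mg/ml in DMSO, 0.02 ml per cup; DMSO as solvent control. Amoxicillin for bacteria and fluconazole for fungi at 200 and 500 respectively as references. Incubation 37 °C for 24 h. Inhibition zone diameter in mm, triplicate, mean ± SD.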

For a further data set, the system named is Rattus norvegicus. As to the kind of experiment: Antiinflammatory activity in Wister rat assessed as inhibition of carrageenan-induced paw edema at 100 mg/kg, po administered 1 hr before carrageenan challenge measured after 3 hrs by plethysmograph analysis. It counts as functional. The procedure, abridged:
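Rats of either sex, 150–220 g, food withheld 4 h. Compound or diclofenac sodium 100 mg/kg p.o., or 0.5% sodium CMC at 10 ml/kg as vehicle control, given 1 h before 0.05 ml of 1% carrageenan subplantar into the right hind paw. Paw volume read by water-displacement plethysmograph at 0, 30, 60, 120 and 180 min. % edema inhibition = 100(1−Vt/Vc); n=5, control n=6; ANOVA/Dunnett.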

Data set [8] deals with Aspergillus niger. As to the kind of experiment: Antimicrobial activity against Aspergillus niger MTCC 292 at 0.02 ml of 1 mg/ml after 24 hrs by cup plate method. It counts as functional. The settings on record: MTCC 292, 24 h, read-out: DIZ. The procedure, abridged:
as §1

Data set [9] relates to Mus musculus. As to the kind of experiment: Analgesic activity in Swiss albino mouse assessed as inhibition of acetic acid-induced writhing response at 100 mg/kg, po administered 1 hr before acetic acid challenge after 5 mins. The data set is classed as functional. (Writhing tests count abdominal constrictions after an irritant is injected.)
The nature of data set [10]: Cytotoxicity against brine shrimps larvae assessed as mortality after 24 hrs. It counts as organism-based. Conditions: artemia, in vivo; read-out: ED50. The essentials:
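Shrimp eggs were hatched in filtered artificial sea water (38 g sea salt/L) in a divided tank. Larvae were exposed in vials at several concentrations under a lamp, and survivors were counted 24 h later. ED50 and 95% confidence intervals were derived from % larvae surviving by Finney probit analysis.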

Data set [11] deals with Pseudomonas aeruginosa. Put plainly: Antimicrobial activity against Pseudomonas aeruginosa MTCC 1688 at 0.02 ml of 1 mg/ml after 24 hrs by cup plate method. The settings on record: MTCC 1688, 24 h, read-out: DIZ. The data set is classed as functional. The procedure, abridged: as §1
Data set [12] can be described thus: Antioxidant activity assessed as trolox equivalents of cupric reducing antioxidant capacity after 30 mins. It counts as functional. The procedure, abridged: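 Mix of 1 ml CuCl2 (10 mM), 1 ml ethanolic neocuproine (7.5 mM), 1 ml ammonium acetate buffer (pH 7.0, 1 M), 1 ml compound or standard solution and 0.1 ml water, total 4.1 ml. A450 read after 30 min against reagent blank. TEAC = ε test/ε Trolox.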

The test system of data set [13] is Staphylococcus aureus. Put plainly: Antimicrobial activity against Staphylococcus aureus MTCC 96 at 0.02 ml of 1 mg/ml after 24 hrs by cup plate method. It counts as functional. Conditions: MTCC 96, 24 h, read-out: DIZ. The procedure, abridged: as §1
Data set [14] concerns Candida albicans. As to the kind of experiment: Antimicrobial activity against Candida albicans MTCC 227 at 0.02 ml of 1 mg/ml after 24 hrs by cup plate method. The data set is classed as functional. The settings on record: MTCC 227, 24 h, read-out: DIZ. The essentials:
as §1

Data set [15] deals with Bacillus subtilis. As to the kind of experiment: Antimicrobial activity against Bacillus subtilis MTCC 441 at 0.02 ml of 1 mg/ml after 24 hrs by cup plate method. The data set is classed as functional. The settings on record: MTCC 441, 24 h, read-out: DIZ. The procedure, abridged:
as §1

Data set [16] has as its system Mus musculus. As to the kind of experiment: Acute toxicity in Swiss albino mouse assessed as gross behavioral changes up to 1500 mg/kg, po. It counts as organism-based. Also noted: dose 1500 mg/kg, route oral. The settings on record: in vivo. The procedure, abridged: (§2)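 Swiss albino mice (6–8 weeks, 25–30 g) were dosed orally at 500, 1000 or 1500 mg/kg, following OECD guidelines. Body weight, food and water intake, behavioural patterns and mortality were recorded and compared with a control group.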

Data set [17] can be described thus: Antioxidant activity assessed as hydroxyl radical scavenging activity after 15 mins. It counts as functional. The procedure, abridged:
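Deoxyribose degradation mix: 2-deoxy-2-ribose 2.8 mM, KH2PO4–KOH 20 mM pH 7.4, FeCl3, EDTA, H2O2 1.0 mM, ascorbic acid, plus compound in methanol. Incubated 1 h at 37 °C. A 0.5 ml aliquot taken with 1 ml 2.8% TCA and 1 ml 1% TBA, heated 90 °C for 15 min, cooled, A532 read. % inhibition against blank.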

The next data set deals with Brain. As to the kind of experiment: Antioxidant activity against lipid peroxidation in Wister rat brain homogenates assessed as thiobarbituric acid reactive substance formation after 30 mins by spectrophotometer analysis. The data set is classed as functional, tissue-based. The settings on record: 0.5 h. The procedure, abridged:
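Whole brain minus cerebellum from overnight-fasted rats of either sex, 200–220 g. Homogenized 10% w/v in 0.15 M KCl and spun at 800 rpm for 10 min. Reaction incubated 37 °C for 30 min, then TBA:TCA (1:1) and BHT added, heated 80 °C for 20 min, cooled, centrifuged, A532 read.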

Data set [18] has as its system Radical scavenging activity. Put plainly: Antioxidant activity assessed as DPPH radical scavenging activity after 20 to 30 mins. It counts as functional. The procedure, abridged:
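Test solution (2 ml at 25, 50, 75, 100, 125) mixed with 2 ml ethanolic DPPH, held in the dark at ambient temperature 20–30 min, then A517 read against an ethanol blank. Tocopherol used as standard. % scavenging = (Acontrol−Atest)/Acontrol×100, run in triplicate. IC50 read graphically from the % scavenging versus concentration plot.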

Data set [19] deals with Mus musculus. Put plainly: Acute toxicity in Swiss albino mouse assessed as mortality up to 1500 mg/kg, po. The settings on record: in vivo. The data set is classed as organism-based. Further details: dose 1500 mg/kg, route oral. The procedure, abridged:
as §2

pIC50: −log10 of the molar value. In brackets after ≈: the same amount, converted by molar mass.

As usually defined, the inhibition in vivo is the relative decrease from the control value, in per cent. The term pIC50 denotes the negative decadic logarithm of the IC50, by convention in mol/L.

Regarding `OC(Cn1cncn1)(Cn1cncn1)c1ccc(F)cc1F` [FLUCONAZOLE], the figures for the zone of inhibition at 500 µg/mL in the data set on Candida albicans [1] and with Aspergillus niger [2] were 23.2 mm and 24 mm, respectively.

Turning to `CC1(C)S[C@@H]2[C@H](NC(=O)[C@H](N)c3ccc(O)cc3)C(=O)N2[C@H]1C(=O)O` [AMOXICILLIN], the zone of inhibition at 200 µg/mL was found to be 21.2 mm in the data set with Bacillus subtilis [3], 21.4 mm in the data set on Pseudomonas aeruginosa [4], 22 mm with Staphylococcus aureus [5] and 22.6 mm with Escherichia coli [6].

Take `O=C(NC(CS)C(=O)N(C(=O)NC1CCCCC1)C1CCCCC1)/C(=C\c1ccc(O)cc1)NC(=O)c1ccccc1` (stereo unspecified): the zone of inhibition at 1000 µg/mL with Escherichia coli [7] stood at 23.5 mm; in the data set on Aspergillus niger [8], 24.5 mm; with Pseudomonas aeruginosa [11], 20.7 mm; in the data set on Staphylococcus aureus [13], 24.8 mm; in the data set on Candida albicans [14], 26.6 mm; with Bacillus subtilis [15] it was 24.4 mm. For the same molecule, the figures for the inhibition in vivo at 100 mg/kg with Rattus norvegicus and in the data set with Mus musculus [9] were 41.3% and 43.2%, respectively. Also, the LC50 at 24 h in data set [10] is 4.38 µg/mL (≈ 7.39 µM). In addition, the TEAC (Trolox equivalents) in data set [12] was found to be 3.91. The Activity entry with Mus musculus [16] and in the data set with Mus musculus [19] was “Non-toxic” each time. Moreover, the pIC50 in [17] was 4.27; with Brain it was 4.26; in [18], 4.33.

As to `O=C(NCC(=O)N(C(=O)NC1CCCCC1)C1CCCCC1)/C(=C\c1ccccc1)NC(=O)c1ccccc1`, the zone of inhibition at 1000 µg/mL was determined as 20.2 mm in the data set on Escherichia coli [7]; 19.1 mm in the data set on Aspergillus niger [8]; 19.4 mm in the data set on Pseudomonas aeruginosa [11]; 18.1 mm with Staphylococcus aureus [13]; 20.7 mm in the data set with Candida albicans [14]; 19.2 mm in the data set on Bacillus subtilis [15]. The inhibition in vivo at 100 mg/kg in the data set on Rattus norvegicus was determined as 35.5%; with Mus musculus [9], 54%. Also, the LC50 at 24 h in data set [10] was determined as 6.02 µg/mL (≈ 11.3 µM). The TEAC (Trolox equivalents) in [12] was 0.89. In addition, the Activity entry with Mus musculus [16] and in the data set with Mus musculus [19] was “Non-toxic” in each case. Moreover, the negative-log IC50 (pIC50) in data set [17] was 4.24; with Brain it was 4.23; in data set [18], 4.30.

In the case of `O=C(NC(CS)C(=O)N(C(=O)NC1CCCCC1)C1CCCCC1)/C(=C\c1ccc(Cl)cc1)NC(=O)c1ccccc1` (stereo unspecified), the zone of inhibition at 1000 µg/mL in the data set with Escherichia coli [7] was determined as 18.3 mm; in the data set with Aspergillus niger [8] it was 21.2 mm; with Pseudomonas aeruginosa [11] it was 17.4 mm; in the data set on Staphylococcus aureus [13] it was 16.5 mm; with Candida albicans [14], 13.5 mm; with Bacillus subtilis [15], 18.4 mm. In addition, the values for the inhibition in vivo at 100 mg/kg with Rattus norvegicus and with Mus musculus [9] were 22.8% and 40.8%, respectively. Moreover, the LC50 at 24 h in data set [10] came out at 10 µg/mL (≈ 16.4 µM). The TEAC (Trolox equivalents) in data set [12] was determined as 2.65. Besides, the Activity result in the data set with Mus musculus [16] and with Mus musculus [19] was “Non-toxic” in each case. The figures for the negative logarithm of the IC50 (pIC50) (in data set [17]; in the data set with Brain; in data set [18]) were 4.18, 4.22 and 4.24, respectively.

Source of the values: ChEMBL document CHEMBL3232756, “Synthesis and biological evaluation of N-dehydrodipeptidyl-N,N'-dicyclohexylurea analogs” (Eur J Med Chem, 2014).
